Test results: PubChem BioAssay
Inconclusive results are not listed. The source made the active and inactive calls.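 Rule for the calls, unless noted: active = viability increase at or above a cutoff of the median across tested compounds plus 3 SD (cut at about 8.5% in these data, passing the limit was not always enough); inconclusive = some gains above the cutoff, reason not given; inactive = the rest.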

Assays:
[1] = S. cerevisiae growth inhibition in permissive medium (OD615), pilot counter-assay for S. cerevisiae lifespan shortening project, permissive growth control (AID 705;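 active = growth inhibition above 25% in both replicates, a cutoff set 3 SD above the mean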); conditions: OD615, 24 h, at 10 µM, active compounds read high
Outline: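 Material: engineered DeaD yeast; Compound: one dose 10 µM, DMSO 0.25% final; Detection: absorbance (optical density) at 615 nm; Buffer or medium: permissive raffinose/galactose medium; Timing: 24 h exposure, 30 °C.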

[2] = S. cerevisiae growth inhibition in restrictive medium, OD615, pilot screen, restrictive growth control, yeast lifespan reduction project (AID 706;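 active = growth inhibition above a set limit, 3 SD over mean compound inhibition, in both replicates, cut at about 43% in these data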;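 note: modified DeaD lifespan yeast strain shifted to restrictive glucose medium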); conditions: OD615, 48 h, at 10 µM, active compounds read high
Outline: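 Buffer or medium: restrictive glucose medium (CSMM-D); test system: modified S. cerevisiae; doses: single dose of 10 µM compound final, 0.25% DMSO; schedule: 48 h compound exposure at 30 °C; detection: absorbance (optical density) measured at 615 nm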

[3] = doxorubicin toxicity protection in MRP-1 cells – H69AR cells, CellTiter-Glo, duplicate, MRP-1 activator project, pilot screen (AID 807); conditions: H69AR viability with doxorubicin, CellTiter-Glo luminescence; at 10 µM; active compounds read high;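 note: compound pretreatment 18-22 h then 72 h combined with doxorubicin; 0% = doxorubicin alone and 100% = vehicle without doxorubicin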
[4] = viability of HCT116 without oncogenic beta-catenin – human colon tumor cells, pilot screen (AID 823;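 active = cell viability at or below a set limit in both duplicate runs, the limit being the all-compound median minus 4 SD, cut at about 23% in these data, passing the limit was not always enough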;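 note: 0% = wells killed by 20 µM Hyamine and 100% = untreated DMSO cell wells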); conditions: HCT116 beta-catenin knockout viability, CellTiter-Glo, 60 h; at 10 µM; active compounds read low
[5] = RAM pathway blockade in budding yeast – dse1pr::URA3 reporter, 5-FOA selection, pilot screen (AID 869;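 active = inhibition over a set limit, the all-compound mean plus 3 SD, in both replicate runs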;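 note: 0% = DMSO wells with no growth and 100% = 10 µM 1-NA-PP1 with full growth; RAM network block rescues cells from 5-FOA so hits raise OD615 growth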); conditions: S. cerevisiae dse1pr::URA3 5-FOA growth, OD615, 2 d; at 10 µM; active compounds read high; strain carries analog-sensitive mutant Cbk1 kinase
[6] = RAM signaling pathway blockade in yeast – S. cerevisiae, Pdr1DBD-CYC8 efflux-inhibited sensitized strain, primary screen (AID 1298;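 active = RAM network inhibition above 8.4% in each of two replicates, 3 SD over the compound average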;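 note: 0% = DMSO untreated cells without growth and 100% = 10 µM 1-NA-PP1 full growth; higher means more yeast growth rescued from 5-FOA killing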); conditions: S. cerevisiae cbk1-as DSE1-URA3 strain, 5-FOA growth OD615, 2 d; at 50 µM; active compounds read high

CC(C)OCCCNC(=O)c1ccc(NC(=O)C2CCCO2)cc1 (centres undefined)
inactive: growth inhibition [1] -12.9% | growth inhibition [2] -8.97% | viability increase [3] -1.08% | viability [4] 99.9% | inhibition [5] 1.57% | RAM network inhibition [6] 1.15%

CCOC(=O)C1CCCN(C(=O)CC(C)c2ccccc2)C1 (centres undefined)
inactive: growth inhibition [1] -14.4% | growth inhibition [2] -0.005% | viability increase [3] -1.25% | viability [4] 104% | inhibition [5] 1.57% | RAM network inhibition [6] 3.91%

N#Cc1c2n(cnc1=O)CCCCC2
inactive: growth inhibition [1] -15.7% | growth inhibition [2] 3.32% | viability increase [3] -1.5% | viability [4] 100% | inhibition [5] 0.835% | RAM network inhibition [6] 3.53%

CCN(CC)S(=O)(=O)c1ccc(NC(=O)Cn2c(=O)oc3ccccc32)cc1
inactive: growth inhibition [1] -12.3% | growth inhibition [2] -11.6% | viability increase [3] -3.33% | viability [4] 96.7% | inhibition [5] 2.38% | RAM network inhibition [6] 5.71%

O=C1c2ccccc2C(=O)N1CCCC(=O)N1CCc2ccccc21
inactive: growth inhibition [1] -21.9% | growth inhibition [2] 8.75% | viability increase [3] -0.37% | viability [4] 95.7% | inhibition [5] 2.44% | RAM network inhibition [6] 10.1%

O=C(CN1C(=O)c2cccc3cccc1c23)N1CCN(c2ccc(F)cc2)CC1
inactive: growth inhibition [1] -26.6% | growth inhibition [2] -0.695% | viability increase [3] -2.42% | viability [4] 94.1% | inhibition [5] 2.49% | RAM network inhibition [6] 8.63%

O=C(CN1CCN(c2ccccn2)CC1)Nc1cccc(C(F)(F)F)c1
inactive: growth inhibition [1] -3.17% | growth inhibition [2] 5.07% | viability increase [3] -1.96% | viability [4] 97.9% | inhibition [5] 2.27% | RAM network inhibition [6] 2.45%

O=C(CNC(=O)Cn1ccc2ccccc2c1=O)NCCCN1CCN(c2cccc(Cl)c2)CC1
inactive: growth inhibition [1] -15.3% | growth inhibition [2] -5.33% | viability increase [3] -5.42% | viability [4] 57.3% | inhibition [5] 1.63% | RAM network inhibition [6] 2.03%

Cn1ccnc1SCC(=O)NC1CCCCC1
inactive: growth inhibition [1] -11.1% | growth inhibition [2] -7.09% | viability increase [3] -0.96% | viability [4] 100% | inhibition [5] 3.6% | RAM network inhibition [6] 1.87%

O=C1CC(c2ccccc2)n2nc(N3C(=O)CCC3=O)nc2N1 (centres undefined)
inactive: growth inhibition [1] -8.97% | growth inhibition [2] 1.75% | viability increase [3] -0.15% | viability [4] 97.9% | inhibition [5] 1.32% | RAM network inhibition [6] 3.53%

CCN(CC)c1ccc(NC(=O)c2ccc(NC(=O)C3CCCO3)cc2)c(C)c1 (centres undefined)
inactive: growth inhibition [1] -6.83% | growth inhibition [2] 3.42% | viability increase [3] 1.38% | viability [4] 94.8% | inhibition [5] 0.965% | RAM network inhibition [6] 6.65%

COC(=O)c1cc(=O)n(Cc2ccco2)c(=Nc2ccc(F)c(Cl)c2)s1
active: viability [4] 9.25%
inactive: growth inhibition [1] -17.1% | growth inhibition [2] -11.1% | viability increase [3] -8.24% | inhibition [5] 2.19% | RAM network inhibition [6] 10.1%

CC(C)(C)NS(=O)(=O)c1ccc(OCC(=O)Nc2ccc3c(c2)OCCO3)cc1
inactive: growth inhibition [1] -11.5% | growth inhibition [2] -8.28% | viability increase [3] -0.9% | viability [4] 102% | inhibition [5] 2.62% | RAM network inhibition [6] 7.73%

Cc1ccc(S(=O)(=O)N2CCC(C(=O)N[C@@H](C)C(=O)NCC3CCCO3)CC2)cc1 (some centres undefined)
inactive: growth inhibition [1] -19.6% | growth inhibition [2] -9.68% | viability increase [3] -2.65% | viability [4] 97% | inhibition [5] 2.1% | RAM network inhibition [6] -0.73%

COc1cc(C2/C(=C(\O)c3cc(C)ccc3C)C(=O)C(=O)N2CCN(C)C)ccc1O (centres undefined)
inactive: growth inhibition [1] -21.2% | growth inhibition [2] -6.28% | viability increase [3] -1.94% | viability [4] 100% | inhibition [5] 1.94% | RAM network inhibition [6] 10.3%

O=C(Nc1ccc(Br)cc1Cl)c1cnccn1
inactive: growth inhibition [1] 1.88% | growth inhibition [2] -0.415% | viability increase [3] -0.71% | viability [4] 84.1% | inhibition [5] 1.97% | RAM network inhibition [6] 2.32%

CCC1SC2=NC(C)=C(C(=O)OC)C(c3ccc(C(=O)OC)cc3)N2C1=O (centres undefined)
inactive: growth inhibition [1] 6.67% | growth inhibition [2] 35.7% | viability increase [3] 3.25% | viability [4] 101% | inhibition [5] 1.47% | RAM network inhibition [6] 9.87%

COc1cc(C2=Nc3c(c(C)nn3-c3ccccc3)P(=O)(N3CCOCC3)O2)cc(OC)c1OC (centres undefined)
inactive: growth inhibition [1] 12.4% | growth inhibition [2] 0.78% | viability increase [3] -2.26% | viability [4] 92% | inhibition [5] 0.485% | RAM network inhibition [6] 2.86%

Cc1cccc(NC(=O)Cn2cnc3c(cnn3-c3ccc(F)cc3)c2=O)c1C
inactive: growth inhibition [1] -1.04% | growth inhibition [2] -2.65% | viability increase [3] -8.31% | viability [4] 29.6% | inhibition [5] 0.735% | RAM network inhibition [6] 2.47%

CCOC(=O)C1=C(N)OC2=C(C(=O)CCC2)C1c1cccnc1 (centres undefined)
inactive: growth inhibition [1] -6.66% | growth inhibition [2] 4.47% | viability increase [3] -2.49% | viability [4] 104% | inhibition [5] 1.22% | RAM network inhibition [6] 2.44%

Cc1ccccc1-c1ccc(Nc2ccc(N3CCOCC3)cc2)nn1
inactive: growth inhibition [1] -3.44% | growth inhibition [2] 15.8% | viability increase [3] -5.91% | viability [4] 81% | inhibition [5] 0.46% | RAM network inhibition [6] 2.5%

Cc1ccc(N=C2SCCCN2C(=O)c2ccco2)cc1Cl
inactive: growth inhibition [1] -10.1% | growth inhibition [2] 4.65% | viability increase [3] -5.58% | viability [4] 87.6% | inhibition [5] 0.575% | RAM network inhibition [6] 0.78%

COCCn1c(=O)[nH]c2cc(C(=O)NCCN3CCN(c4ccccc4F)CC3)ccc2c1=O
inactive: growth inhibition [1] 0.575% | growth inhibition [2] 4.3% | viability increase [3] -1.27% | viability [4] 94.3% | inhibition [5] 1.31% | RAM network inhibition [6] 9.5%

Cc1c(C(=O)Nc2ccncc2)sc2nc(-c3ccc(F)cc3)cn12
inactive: growth inhibition [1] -5.44% | growth inhibition [2] 11.7% | viability increase [3] -6.8% | viability [4] 42.3% | inhibition [5] 1.96% | RAM network inhibition [6] 8.43%

CCOC(=O)C1CCN(C(=O)c2ccc(NC(=O)C3CCCO3)cc2)CC1 (centres undefined)
inactive: growth inhibition [1] -14.9% | growth inhibition [2] -7.09% | viability increase [3] -2.64% | viability [4] 88.8% | inhibition [5] 1.09% | RAM network inhibition [6] 3.28%

CCOc1cc(C2C(C(=O)c3ccco3)=C(O)C(=O)N2CCc2ccccc2)ccc1O (centres undefined)
inactive: growth inhibition [1] -35.8% | growth inhibition [2] -4.2% | viability increase [3] -1.77% | viability [4] 97.2% | inhibition [5] 4.93% | RAM network inhibition [6] 4.16%

CC(C)n1c(CNC(=O)c2ccccc2)nc2ccccc21
inactive: growth inhibition [1] -18.1% | growth inhibition [2] 9.14% | viability increase [3] -3.11% | viability [4] 100% | inhibition [5] 2.63% | RAM network inhibition [6] 1.5%

CC12COC3(C(=O)Nc4cccnc4)CC1CCC32C (centres undefined)
inactive: growth inhibition [1] -5.62% | growth inhibition [2] 1.04% | viability increase [3] -2.08% | viability [4] 109% | inhibition [5] 1.51% | RAM network inhibition [6] 2.55%

Cc1ccc(Cc2cnc(N)s2)o1
inactive: growth inhibition [1] -11.3% | growth inhibition [2] 10.1% | viability increase [3] -5.06% | viability [4] 75.9% | inhibition [5] 2.06% | RAM network inhibition [6] 5.71%

COc1ccccc1N1CCN(CC(=O)Nc2cc(C)nn2-c2nc(C)cc(C)n2)CC1
inactive: growth inhibition [1] -5.77% | growth inhibition [2] -18.8% | viability increase [3] -7.06% | inhibition [5] 1.77% | RAM network inhibition [6] 6.51%
active: viability [4] 19.6%

CC(=O)c1ccc(N2CCN(C(=O)c3ccc(NC(=O)C4CCCO4)cc3)CC2)cc1 (centres undefined)
inactive: growth inhibition [1] -23.3% | growth inhibition [2] -4.79% | viability increase [3] -3% | viability [4] 91.2% | inhibition [5] 2.3% | RAM network inhibition [6] 1.4%

O=C(N=c1nc2ccccn2s1)c1ccccc1
inactive: growth inhibition [1] -6.95% | growth inhibition [2] 6.63% | viability increase [3] -7.06% | viability [4] 71.6% | inhibition [5] 3.28% | RAM network inhibition [6] 6.13%

COC(=O)c1cn(NC(=O)C2CCCCC2)c(=O)c2ccccc12
inactive: growth inhibition [1] 13.2% | growth inhibition [2] 6.18% | viability increase [3] -1.25% | viability [4] 94.3% | inhibition [5] -0.16% | RAM network inhibition [6] 5.38%

C[C@@H](NC(=O)c1coc(=O)c(Br)c1)c1ccccc1
inactive: growth inhibition [1] -24.5% | growth inhibition [2] 3.37% | viability increase [3] -8.28% | viability [4] 63.7% | inhibition [5] 3.79% | RAM network inhibition [6] 7.48%

CN(C)CCCNC(=O)CC(c1ccc(F)cc1)c1ccco1 (centres undefined)
inactive: growth inhibition [1] -28.8% | growth inhibition [2] 0.42% | viability increase [3] -2.97% | viability [4] 77.9% | inhibition [5] 0.69% | RAM network inhibition [6] 5.45%

Cc1cccc(N(CC(=O)Nc2c(C)n(C)n(-c3ccccc3)c2=O)S(C)(=O)=O)c1C
inactive: growth inhibition [1] -16.3% | growth inhibition [2] -3.62% | viability increase [3] -1.08% | viability [4] 95.3% | inhibition [5] 1.41% | RAM network inhibition [6] 5.77%

CCCC(=O)Nc1cc(C)c(NC(=O)Cc2ccccc2)cn1
inactive: growth inhibition [1] 2.84% | growth inhibition [2] 6.81% | viability increase [3] -1.76% | viability [4] 98.2% | inhibition [5] 0.135% | RAM network inhibition [6] 2.84%

COc1ccccc1N1CCN(C2=CC(=O)CCC2)CC1
inactive: growth inhibition [1] -17.3% | growth inhibition [2] -12.2% | viability increase [3] -1.22% | viability [4] 100% | inhibition [5] 0.81% | RAM network inhibition [6] 2.91%

Cc1cccc(N2CCN(c3nc4ccccc4n4cnnc34)CC2)c1C
inactive: growth inhibition [1] -11.7% | growth inhibition [2] -6.28% | viability increase [3] -4.42% | viability [4] 49.3% | inhibition [5] 1.89% | RAM network inhibition [6] -0.66%
